The array DNA melting data of Ke et al. (doi:10.1101/2024.01.08.574731)

Assays:
[1] = folding enthalpy; higher = less favourable; fluorescence melt of hairpins on a sequencing array, two-state fit; conditions: sodium 0.088 M
Method in brief: (§1)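 Folding enthalpy and melting temperature were estimated with bootstrapped two-state fits and combined across four replicates by inverse-variance weighting, with fitted temperatures raised by 9.35 °C to match UV melts. The data were Cy3 fluorescence of library hairpins, with annealed Cy3 and quencher oligos, on a sequenced MiSeq flow cell in 50 mM Na-HEPES pH 8.0, 25 mM NaCl, imaged in 2.5 °C steps up to 60 °C and normalised to pre-quench Cy3 and control constructs.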

[2] = melting temperature; fluorescence melt of hairpins on a sequencing array, two-state fit, raised by 9.35 °C to match UV melts; conditions: sodium 0.088 M
Method in brief: as §1

GCAAATGGAAACACTTGC ((((.((....)).))))
folding enthalpy [1]: -31.5 kcal/mol
Tm [2]: 33.9 °C

GCAACACCGAAAGGTTGC (((..(((....))))))
folding enthalpy [1]: -22.6 kcal/mol
Tm [2]: 49.8 °C

GCAACACGAAAGTGCTGC (((.(((....))).)))
folding enthalpy [1]: -48.4 kcal/mol
Tm [2]: 54.8 °C

GCAACAGCGAAAGCTTGC (((..(((....))))))
folding enthalpy [1]: -19.5 kcal/mol
Tm [2]: 46.6 °C

GCAACCGAAAGGTAGTGC ((((((....)))..)))
folding enthalpy [1]: -20.1 kcal/mol
Tm [2]: 41.2 °C

GCAACCGGAAACGATTGC ((((.((....)).))))
folding enthalpy [1]: -31.5 kcal/mol
Tm [2]: 47.4 °C

GCAACGCGAAAGCCTTGC ((((.((....)).))))
folding enthalpy [1]: -21.5 kcal/mol
Tm [2]: 47.9 °C

GCAACGCGAAAGCGACGC ((..(((....)))..))
folding enthalpy [1]: -15.9 kcal/mol
Tm [2]: 48.5 °C

GCAACGCGAAAGCGCCGC ((..(((....)))..))
folding enthalpy [1]: -9.13 kcal/mol
Tm [2]: 40.8 °C

GCAACGCGAAAGCGTCGC ((.((((....)))).))
folding enthalpy [1]: -22.2 kcal/mol
Tm [2]: 64.7 °C

GCAACGCGAAAGCTCTGC (((..((....))..)))
folding enthalpy [1]: -9.33 kcal/mol
Tm [2]: 34.6 °C

GCAACGGCGAAAGCCTGC (((..(((....))))))
folding enthalpy [1]: -15.2 kcal/mol
Tm [2]: 47 °C

GCAACTGGAAACAGTCGC ((.((((....)))).))
folding enthalpy [1]: -33 kcal/mol
Tm [2]: 45.9 °C

GCAAGACGAAAGTCATGC (((.(((....))).)))
folding enthalpy [1]: -32.2 kcal/mol
Tm [2]: 54.4 °C

GCAAGAGGAAACTCCTGC (((.(((....))).)))
folding enthalpy [1]: -18.2 kcal/mol
Tm [2]: 35.2 °C

GCAAGCACGAAAGTGTGC (((..(((....))))))
folding enthalpy [1]: -16 kcal/mol
Tm [2]: 40.4 °C

GCAAGCGAAAGCTAGTGC ((((((....)))..)))
folding enthalpy [1]: -17.8 kcal/mol
Tm [2]: 39.9 °C

GCAAGCGGAAACGTTTGC ((((.((....)).))))
folding enthalpy [1]: -38.5 kcal/mol
Tm [2]: 53.5 °C

GCAAGGCCGAAAGGCTGC (((..(((....))))))
folding enthalpy [1]: -14.8 kcal/mol
Tm [2]: 51.6 °C

GCAAGGCGAAAGCATTGC ((((.((....)).))))
folding enthalpy [1]: -38.2 kcal/mol
Tm [2]: 67.2 °C

GCAAGGCGAAAGCCTAGC ((.((((....)))).))
folding enthalpy [1]: -18.4 kcal/mol
Tm [2]: 61.7 °C

GCAAGGCGAAAGCCTGC (((.(((....))))))
folding enthalpy [1]: -19.8 kcal/mol
Tm [2]: 66.5 °C

GCAAGGCGAAAGCGGTGC (((..((....))..)))
folding enthalpy [1]: -21.2 kcal/mol
Tm [2]: 47.1 °C

GCAAGGCGAAAGCGTCGC ((.(.((....)).).))
folding enthalpy [1]: -15.4 kcal/mol
Tm [2]: 40.7 °C

GCAAGGCGAAAGCTTAGC ((.(.((....)).).))
folding enthalpy [1]: -13.6 kcal/mol
Tm [2]: 38.8 °C

GCAAGGGCGAAAGCCTGC (((..(((....))))))
folding enthalpy [1]: -14 kcal/mol
Tm [2]: 50.9 °C

GCAAGGGGAAACCCTTAC (.(((((....))))).)
folding enthalpy [1]: -14.3 kcal/mol
Tm [2]: 33.6 °C

GCAAGTACGAAAGTATGC (((..(((....))))))
folding enthalpy [1]: -19 kcal/mol
Tm [2]: 33.4 °C

GCAAGTCGAAAGACTGC (((.(((....))))))
folding enthalpy [1]: -25.8 kcal/mol
Tm [2]: 57.1 °C

GCAAGTGAAAACTTGC ((((((....))))))
folding enthalpy [1]: -35.4 kcal/mol
Tm [2]: 61.5 °C

GCAAGTGCGAAAGCATGC (((..(((....))))))
folding enthalpy [1]: -14 kcal/mol
Tm [2]: 44.5 °C

GCAAGTGGAAACATTTGC ((((.((....)).))))
folding enthalpy [1]: -29.8 kcal/mol
Tm [2]: 45.9 °C

GCAAGTGGAAACGTTTGC ((((..(....)..))))
folding enthalpy [1]: -20.4 kcal/mol
Tm [2]: 34.4 °C

GCAATACGAAAGTATGC (((.(((....))))))
folding enthalpy [1]: -29.4 kcal/mol
Tm [2]: 50.6 °C

GCAATAGCGAAAGCTTGC (((..(((....))))))
folding enthalpy [1]: -24.7 kcal/mol
Tm [2]: 48.7 °C

GCAATAGGAAACTACTGC (((.(((....))).)))
folding enthalpy [1]: -14.5 kcal/mol
Tm [2]: 29.8 °C

GCAATCGAAAGATATGC ((((((....))).)))
folding enthalpy [1]: -21.1 kcal/mol
Tm [2]: 36.3 °C

GCAATCGAAAGATGGTGC ((((((....)))..)))
folding enthalpy [1]: -21.2 kcal/mol
Tm [2]: 36.3 °C

GCAATCGAAAGATTTGC ((((((....))).)))
folding enthalpy [1]: -27.6 kcal/mol
Tm [2]: 44.2 °C

GCAATCGGAAACGATTGC (((((((....)))))))
folding enthalpy [1]: -41.9 kcal/mol
Tm [2]: 69.2 °C

GCAATGCGAAAGCAATGC (((.(((....))).)))
folding enthalpy [1]: -40 kcal/mol
Tm [2]: 56.5 °C

GCAATGCGAAAGCACAGC ((..(((....)))..))
folding enthalpy [1]: -14.9 kcal/mol
Tm [2]: 34.3 °C

GCAATGCGAAAGCAGAGC ((..(((....)))..))
folding enthalpy [1]: -19.5 kcal/mol
Tm [2]: 55 °C

GCAATGCGAAAGCCTAGC ((.(.((....)).).))
folding enthalpy [1]: -11.2 kcal/mol
Tm [2]: 26.8 °C

GCAATGCGAAAGCCTGGC ((.(.((....)).).))
folding enthalpy [1]: -13.8 kcal/mol
Tm [2]: 34.2 °C

GCAATGCGAAAGCGATGC (((..((....))..)))
folding enthalpy [1]: -20.6 kcal/mol
Tm [2]: 53 °C

GCAATGGCGAAAGCCTGC (((..(((....))))))
folding enthalpy [1]: -14.1 kcal/mol
Tm [2]: 50.5 °C

GCAATGGGAAACCGTTGC ((((.((....)).))))
folding enthalpy [1]: -43.3 kcal/mol
Tm [2]: 55 °C

GCAATGGGAAACTATTGC (((((.(....).)))))
folding enthalpy [1]: -33.5 kcal/mol
Tm [2]: 47 °C

GCAATGGGAAACTGTTGC ((((..(....)..))))
folding enthalpy [1]: -27.7 kcal/mol
Tm [2]: 40.4 °C

GCAATTGCGAAAGCATGC (((..(((....))))))
folding enthalpy [1]: -14.9 kcal/mol
Tm [2]: 40.2 °C

GCAATTGGAAACAGTTGC ((((.((....)).))))
folding enthalpy [1]: -33.3 kcal/mol
Tm [2]: 47 °C

GCAATTGGAAACGATTGC (((((.(....).)))))
folding enthalpy [1]: -37.4 kcal/mol
Tm [2]: 48.4 °C

GCACAACCGAAAGGTTGC (((..(((....))))))
folding enthalpy [1]: -8.1 kcal/mol
Tm [2]: 37.8 °C

GCACACGAAAGTGCCTGC ((((((....)))..)))
folding enthalpy [1]: -13.2 kcal/mol
Tm [2]: 34.7 °C

GCACACGAAAGTGCTGC ((((((....))).)))
folding enthalpy [1]: -34 kcal/mol
Tm [2]: 54.7 °C

GCACACGAAAGTGGATGC ((((((....)))..)))
folding enthalpy [1]: -17.9 kcal/mol
Tm [2]: 45.6 °C

GCACACGGAAACACGTGC ((((..(....)..))))
folding enthalpy [1]: -22.5 kcal/mol
Tm [2]: 40.2 °C

GCACACGGAAACATGTGC (((((.(....).)))))
folding enthalpy [1]: -35.2 kcal/mol
Tm [2]: 47.4 °C

GCACACGGAAACGTGCAC (..((((....))))..)
folding enthalpy [1]: -9.99 kcal/mol
Tm [2]: 33.2 °C

GCACAGCGAAAGCAGCGC ((.(.((....)).).))
folding enthalpy [1]: -19.4 kcal/mol
Tm [2]: 53.6 °C

GCACAGCGAAAGCGGAGC ((.(.((....)).).))
folding enthalpy [1]: -25.9 kcal/mol
Tm [2]: 61.6 °C

GCACAGCGAAAGCGTTGC (((..((....))..)))
folding enthalpy [1]: -15.5 kcal/mol
Tm [2]: 48.2 °C

GCACAGCGAAAGCTACGC ((..(((....)))..))
folding enthalpy [1]: -16.7 kcal/mol
Tm [2]: 42 °C

GCACAGGGAAACCCATGC (((..((....))..)))
folding enthalpy [1]: -17.6 kcal/mol
Tm [2]: 32 °C

GCACATGCGAAAGCATGC (((..(((....))))))
folding enthalpy [1]: -7.24 kcal/mol
Tm [2]: 40.4 °C

GCACATGGAAACGTGTGC (((((.(....).)))))
folding enthalpy [1]: -45.2 kcal/mol
Tm [2]: 55.5 °C

GCACCACCGAAAGGTTGC (((..(((....))))))
folding enthalpy [1]: -15.9 kcal/mol
Tm [2]: 39.5 °C

GCACCAGGAAACCGGTAC (.(((.(....).))).)
folding enthalpy [1]: -8.98 kcal/mol
Tm [2]: 22.2 °C

GCACCAGGAAACTGGCAC (..((((....))))..)
folding enthalpy [1]: -11.6 kcal/mol
Tm [2]: 23.9 °C

GCACCCCGAAAGGGCTGC (((.(((....))).)))
folding enthalpy [1]: -24.9 kcal/mol
Tm [2]: 50 °C

GCACCCGAAAGGGAATGC ((((((....)))..)))
folding enthalpy [1]: -20.1 kcal/mol
Tm [2]: 45.3 °C

GCACCCGAAAGGGCATGC ((((((....)))..)))
folding enthalpy [1]: -15 kcal/mol
Tm [2]: 41 °C

GCACCCGAAAGGGTTTGC ((((((....)))..)))
folding enthalpy [1]: -13.2 kcal/mol
Tm [2]: 41.6 °C

GCACCCGCGAAAGCGTGC (((..(((....))))))
folding enthalpy [1]: -14.5 kcal/mol
Tm [2]: 42.6 °C

GCACCCGGAAACAGGCGC ((.((.(....).)).))
folding enthalpy [1]: -22.3 kcal/mol
Tm [2]: 32.8 °C

GCACCCGGAAACAGGTGC (((((.(....).)))))
folding enthalpy [1]: -34.6 kcal/mol
Tm [2]: 52.4 °C

GCACCCGGAAACGGGTAC (.(((((....))))).)
folding enthalpy [1]: -12.7 kcal/mol
Tm [2]: 45.1 °C

GCACCGCGAAAGCAGCGC ((.(.((....)).).))
folding enthalpy [1]: -18.2 kcal/mol
Tm [2]: 46.5 °C

GCACCGCGAAAGCAGTGC ((((.((....)).))))
folding enthalpy [1]: -25.6 kcal/mol
Tm [2]: 65 °C

GCACCGCGAAAGCCGGGC ((.(.((....)).).))
folding enthalpy [1]: -20.6 kcal/mol
Tm [2]: 54.5 °C

GCACCGGGAAACCGATGC (((.(((....))).)))
folding enthalpy [1]: -25.2 kcal/mol
Tm [2]: 50.6 °C

GCACCGTCGAAAGACTGC (((..(((....))))))
folding enthalpy [1]: -17.7 kcal/mol
Tm [2]: 35.9 °C

GCACGAGCGAAAGCTTGC (((..(((....))))))
folding enthalpy [1]: -11.3 kcal/mol
Tm [2]: 41 °C

GCACGAGGAAACTCATGC (((.(((....))).)))
folding enthalpy [1]: -28.8 kcal/mol
Tm [2]: 41.2 °C

GCACGAGGAAACTCGCAC (..((((....))))..)
folding enthalpy [1]: -8.67 kcal/mol
Tm [2]: 25.5 °C

GCACGAGGAAACTTGTGC ((((.((....)).))))
folding enthalpy [1]: -43.5 kcal/mol
Tm [2]: 54.5 °C

GCACGATCGAAAGATTGC (((..(((....))))))
folding enthalpy [1]: -18.7 kcal/mol
Tm [2]: 31.7 °C

GCACGCGGAAACACGTGC (((((.(....).)))))
folding enthalpy [1]: -51.2 kcal/mol
Tm [2]: 57.1 °C

GCACGCGGAAACGTGTGC ((((.((....)).))))
folding enthalpy [1]: -46 kcal/mol
Tm [2]: 66.7 °C
